In brackets after ≈: the same amount, converted by molar mass. Activity calls are given as the source filed them.
Experiments:
[1] = target: T1, DNA topoisomerase 2-alpha (Homo sapiens, UniProt P11388); assay: Inhibition of human topoisomerase 2alpha mediated decatenation at 30 uM using kDNA as susbtrate preincubated for 20 mins followed by substrate and ATP addition and measured after 1 hr by ethidium bromide staining based gel electrophoresis method relative to control
Method in brief: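 Human TOP2A (3 U) preincubated 20 min at 37 °C with compound at 30 μM in 1.2% DMSO. Reaction started with 2 mM ATP and 35 ng kDNA and run 1 h at 37 °C. Products resolved on 0.8% agarose in TBE with 0.2 μg/mL ethidium bromide; decatenated bands compared with vehicle.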

[2] = target: T1, DNA topoisomerase 2-alpha; assay: Inhibition of topoisomerase 2alpha in human SW620 organoids transfected with VimPro-GFP reporter assessed as reversion of epithelial-mesenchymal transition by measuring reduction in vimentin expression up to 40 uM after 72 hrs by Hoechst 33342 staining based GFP reporter gene assay
Method in brief: (§1)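 SW620 cells stably carrying VimPro-GFP or EcadPro-mCherry (puromycin selected) grown as organoids and dosed 72 h. Stained with 16 μM Hoechst 33342 for 1 h and imaged as 15 z-layers, 26.5 μm apart. Nuclei segmented and GFP- or mCherry-positive cells counted above background thresholds. Percent positive cells normalised to DMSO.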

[3] = system: SW-620; assay: Cytotoxicity against human SW620 organoids assessed as growth inhibition at 10 uM after 72 hrs by brightfield imaging of organoid volume
[4] = Cmax in CD-1 mouse at 50 mg/kg, ip by LC-MS/MS analysis; assay type: ADME, organism-based; parameters: dose 50 mg/kg, route intraperitoneal; details: in vivo
Method in brief: (§2)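 Female CD-1 mice, single IP injection at 50 mg/kg in 100% DMSO. Sampling from 0.25 to 24 h, three mice per time point (21 per compound). Heparinised blood was spun to plasma, mixed 1:1 with acidified acetonitrile (0.1% formic acid or 0.1% TFA depending on compound), centrifuged, then measured by LC-MS/MS.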

[5] = system: SW-620; assay: Cytotoxicity against human SW620 organoids assessed as cell death with loss of membrane integrity after 72 hrs by CellTox Green assay; assay type: functional, cell-based; details: SW-620, 72 h
Method in brief: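 SW620 tumor organoids exposed 72 h to inhibitor over 0–40 μM together with CellTox Green Express (0.5X). Whole-well mean fluorescence imaged (ex 488, em 500–550 nm). Normalised to lysis buffer as 0% viability and 0.4% DMSO as 100% viability.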

[6] = Aqueous solubility of compound in PBS at 1 mg after 18 hrs by UV based analysis; assay type: physicochemical
Method in brief: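 Undissolved material removed by centrifugation at 5,000g for 45 min. UV absorption compared with a fully saturated 1-propanol solution; solubility derived by linear regression.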

[7] = Clearance in CD-1 mouse at 50 mg/kg, ip by LC-MS/MS analysis; assay type: ADME, organism-based; details: in vivo; method in brief: as §2
[8] = Metabolic stability in CD-1 mouse inactive microsomes incubated for 1 hr by LC-MS/MS analysis; assay type: ADME, Microsome
[9] = Drug metabolism in CD-1 mouse active microsomes assessed as CYP450-mediated oxidative phase 1 metabolite formation measured within 30 mins by LC-MS/MS analysis; assay type: ADME; details: 0.5 h
[10] = system: SW-620; assay: Induction of apoptosis in human SW620 organoids assessed as increase in cleaved caspase 3/7 level at 40 uM after 72 hrs by caspase-glo 3/7 luminescence assay relative to control; assay type: functional
Method in brief: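 SW620 cells, 2,000 per well in 384-well ultra-low attachment plates with 2% Matrigel, grown 72 h into organoids, then dosed 72 h. Caspase-Glo 3/7 reagent added 1:1 and shaken 30 min; luminescence read. Staurosporine served as positive control and 0.4% DMSO as negative control.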

[11] = system: SW-620; assay: Induction of early stage cell death in human SW620 organoids transfected with EcadPro-RFP reporter assessed as loss of RFP reporter activity at 40 uM at after 72 hrs by Hoechst 33342 staining based mCherryRFP reporter gene assay; details: sw-620, 72 h
[12] = Half life in CD-1 mouse microsomes measured up to 1 hr by LC-MS analysis; assay type: ADME, Microsome
Method in brief: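 Female CD-1 mouse liver microsomes (0.5 mg/mL), substrate 1 μg/mL and 1.5 mM NADPH in 0.1 M phosphate buffer pH 7.4 at 37 °C. Samples taken from 0 to 60 min and quenched with an equal volume of acetonitrile. Parent compound remaining measured by LC-MS/MS without internal standard.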

[13] = Tmax in CD-1 mouse at 50 mg/kg, ip by LC-MS/MS analysis; assay type: ADME, organism-based; details: in vivo; method in brief: as §2
[14] = system: Mus musculus; assay: Apparent volume of drug distribution in CD-1 mouse at 50 mg/kg, ip by LC-MS/MS analysis; assay type: ADME, organism-based; details: in vivo; method in brief: as §2
[15] = target: T1, DNA topoisomerase 2-alpha; assay: Inhibition of topoisomerase 2alpha in human SW620 organoids transfected with EcadPro-RFP reporter assessed as reversion of epithelial-mesenchymal transition by measuring increase in E-cadherin expression up to 40 uM after 72 hrs by Hoechst 33342 staining based mCherryRFP reporter gene assay; method in brief: as §1
[16] = target: T1, DNA topoisomerase 2-alpha; assay: Inhibition of topoisomerase 2alpha dependent TCF transcription in human SW620 organoids transduced with TOPflash luminescent reporter after 72 hrs by luciferase based TOPFlash reporter gene assay
Method in brief: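 SW620 cells stably carrying pCDH-TOPflash-luc grown as organoids: 5,000 cells per U-bottom well in phenol red-free RPMI with 5% FBS and 2% Matrigel, 72 h. Inhibitor then applied 72 h. One-Glo luciferase and CellTiter-Glo 3D added 1:1. Luciferase signal normalised to viability, then to DMSO controls.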

[17] = Half life of terminal disposition phase in CD-1 mouse at 50 mg/kg, ip by LC-MS/MS analysis; assay type: ADME, organism-based; details: in vivo, read-out: t1/2lambda (converted); method in brief: as §2
[18] = Drug metabolism in CD-1 mouse active microsomes assessed as metabolite formation at rate of first-order kinetics by LC-MS/MS analysis; assay type: ADME, Microsome
[19] = AUC(0 to t) in CD-1 mouse at 50 mg/kg, ip by LC-MS/MS analysis; assay type: ADME, organism-based; details: in vivo; method in brief: as §2
[20] = system: SW-620; assay: Anticlonogenic activity against human SW620 cells assessed as loss of cancer stem cell stemness by measuring inhibition of colony formation at 10 uM incubated for 24 hrs followed by replating and measured after 7 days by clonogenic assay; assay type: functional, cell-based
[21] = system: SW-620; assay: Antiinvasive activity in human SW620 organoids transduced with NucLight-Red virus assessed as inhibition of cell invasion at 10 uM incubated for 72 hrs and measured after 72 hrs by matrigel based fluorescence analysis; assay type: functional
Method in brief: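 NucLight-Red-labelled SW620 organoids treated 72 h at 10 μM in 0.1% DMSO, then dissociated. 5,000 live cells per well seeded in 50% Matrigel in the upper chamber of a migration plate, 0.5% FBS above and 20% FBS below. Invading cells tracked by bottom-side fluorescence over days, six replicates per condition.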

[22] = target: T1, DNA topoisomerase 2-alpha; assay: Inhibition of human topoisomerase 2alpha mediated decatenation using kDNA as susbtrate preincubated for 20 mins followed by substrate and ATP addition and measured after 1 hr by ethidium bromide staining based gel electrophoresis method
Method in brief: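 IC50 from decatenation gels: TOP2A at 4 U per reaction, compound as 2-fold serial dilutions from 58.6 nM to 30 μM, 20 min preincubation. Then 2 mM ATP plus 35 ng kDNA for 1 h at 37 °C. Gels were 0.8% agarose with ethidium bromide, with decatenated and catenated DNA marker lanes.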

T1 sequence (P11388 whole entry): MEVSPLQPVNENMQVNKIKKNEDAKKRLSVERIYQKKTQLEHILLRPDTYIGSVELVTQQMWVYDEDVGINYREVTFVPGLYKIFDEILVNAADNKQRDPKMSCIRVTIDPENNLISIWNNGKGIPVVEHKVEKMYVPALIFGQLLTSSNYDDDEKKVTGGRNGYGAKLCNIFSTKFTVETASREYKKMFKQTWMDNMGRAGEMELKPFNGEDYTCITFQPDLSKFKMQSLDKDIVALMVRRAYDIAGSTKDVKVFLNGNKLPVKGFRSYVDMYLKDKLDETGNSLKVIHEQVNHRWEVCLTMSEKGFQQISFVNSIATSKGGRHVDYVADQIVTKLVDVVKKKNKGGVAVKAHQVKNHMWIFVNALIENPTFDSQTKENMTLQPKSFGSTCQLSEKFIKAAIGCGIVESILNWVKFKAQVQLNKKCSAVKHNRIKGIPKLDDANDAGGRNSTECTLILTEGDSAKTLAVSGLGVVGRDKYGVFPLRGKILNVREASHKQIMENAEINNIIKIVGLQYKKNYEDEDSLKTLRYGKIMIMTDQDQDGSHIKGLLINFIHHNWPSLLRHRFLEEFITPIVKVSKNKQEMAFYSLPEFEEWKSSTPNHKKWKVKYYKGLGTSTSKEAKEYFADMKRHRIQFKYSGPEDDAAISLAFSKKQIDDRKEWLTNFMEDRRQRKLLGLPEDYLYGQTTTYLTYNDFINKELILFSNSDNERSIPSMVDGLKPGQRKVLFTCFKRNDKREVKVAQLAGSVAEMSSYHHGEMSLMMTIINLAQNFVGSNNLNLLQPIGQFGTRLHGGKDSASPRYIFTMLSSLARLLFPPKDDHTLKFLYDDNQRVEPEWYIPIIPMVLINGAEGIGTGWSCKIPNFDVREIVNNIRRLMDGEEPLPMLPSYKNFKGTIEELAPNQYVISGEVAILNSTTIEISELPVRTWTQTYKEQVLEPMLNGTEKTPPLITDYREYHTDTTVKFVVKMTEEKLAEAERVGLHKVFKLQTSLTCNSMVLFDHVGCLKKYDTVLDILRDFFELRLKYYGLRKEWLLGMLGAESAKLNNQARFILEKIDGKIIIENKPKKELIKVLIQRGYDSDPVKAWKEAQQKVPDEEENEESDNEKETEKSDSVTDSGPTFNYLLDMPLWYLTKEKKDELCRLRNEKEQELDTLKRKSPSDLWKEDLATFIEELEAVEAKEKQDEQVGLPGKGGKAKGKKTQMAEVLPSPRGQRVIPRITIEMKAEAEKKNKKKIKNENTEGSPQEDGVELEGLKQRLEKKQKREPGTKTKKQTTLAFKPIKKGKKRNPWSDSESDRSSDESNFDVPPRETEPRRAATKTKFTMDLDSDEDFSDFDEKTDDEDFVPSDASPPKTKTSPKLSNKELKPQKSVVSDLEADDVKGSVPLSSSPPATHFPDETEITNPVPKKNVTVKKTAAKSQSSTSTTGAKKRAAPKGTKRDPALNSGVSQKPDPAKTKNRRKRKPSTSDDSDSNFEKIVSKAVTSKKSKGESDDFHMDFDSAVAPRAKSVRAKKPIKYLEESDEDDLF

| Compound | inhibition [1] | EC50 [5] | Stability [8] | Drug metabolism [9] | IC50 [16] | Drug metabolism [18] | further results |
| --- | --- | --- | --- | --- | --- | --- | --- |
| CC(C)(C)C(=O)Nc1ccc2c(-c3cc(F)ccc3O)ccnc2c1O | 0% |  |  |  |  |  |  |
| O=C(CN1CCOCC1)Nc1ccc2c(-c3cc4ccccc4o3)ccnc2c1O | 100% | 22 µM | Stable | Metabolite_Notdetected | 1.1 µM | Metabolite_Detected | inhibition [2]: Active; growth inhibition (GI) [3]: Active; Cmax [4]: 1980 ng/mL; solubility thermodynamic at 18 h [6]: 45 µg/mL (≈ 112 µM); CL/F [7]: 137 mL/min/kg; fold change (FC) [10]: 3; Activity [11]: Active; t1/2 [12]: 30.18 min; Tmax [13]: 15 min; Vz [14]: 69.3 L/kg; inhibition [15]: Active; half-life [17]: 350 min; AUC(0-t) [19]: 5890 ng·h/mL |
| CC(=O)Nc1ccc2c(-c3cc4ccccc4s3)ccnc2c1O | 0% |  |  |  |  |  |  |
| CC(=O)Nc1ccc2c(-c3cc4ccccc4o3)ccnc2c1O | 100% | > 30 µM | Stable | Metabolite_Notdetected | 1 µM | Metabolite_Detected | Cmax [4]: 707 ng/mL; solubility thermodynamic at 18 h [6]: 28 µg/mL (≈ 88 µM); CL/F [7]: 283 mL/min/kg; inhibition [20]: Active; inhibition [21]: Active; t1/2 [12]: > 60 min; Tmax [13]: 15 min; Vz [14]: 108.9 L/kg; half-life [17]: 266 min; AUC(0-t) [19]: 2840 ng·h/mL |
| O=C(CCN1CCOCC1)Nc1ccc2c(-c3cc4ccccc4o3)ccnc2c1O | 83% | 17.4 µM | Stable | Metabolite_Notdetected | 2.5 µM | Metabolite_Detected | Cmax [4]: 6830 ng/mL; solubility thermodynamic at 18 h [6]: 1160 µg/mL (≈ 2780 µM); CL/F [7]: 61.8 mL/min/kg; inhibition [20]: Active; inhibition [21]: Active; t1/2 [12]: 14 min; Tmax [13]: 15 min; Vz [14]: 32 L/kg; half-life [17]: 358 min; AUC(0-t) [19]: 12900 ng·h/mL |
| CC(=O)Nc1ccc2c(-c3cccc(C(F)(F)F)c3)ccnc2c1O | 97% |  | Stable | Metabolite_Notdetected |  | Metabolite_Detected | IC50 [22]: 3.4 µM |
| CC(=O)Nc1ccc2c(-c3cccs3)ccnc2c1O | 100% | > 30 µM |  |  | 5 µM |  |  |
| COc1c(NC(C)=O)ccc2c(-c3cc(F)ccc3O)ccnc12 | 0% |  |  |  |  |  |  |
| CC(=O)Nc1ccc2c(-c3cc(Cl)ccc3O)ccnc2c1O | 0% |  |  |  |  |  |  |
| COc1c(NC(C)=O)cc(OC)c2c(-c3ccccc3NC(=O)c3ccccc3)ccnc12 | 0% |  |  |  |  |  |  |
| CC(=O)Nc1ccc(-c2ccnc3c(O)c(NC(C)=O)ccc23)cc1 | 97% | > 30 µM | Stable | Metabolite_Notdetected | 2 µM | Metabolite_Detected | IC50 [22]: 1.9 µM; inhibition [20]: Active; inhibition [21]: Active |
| CC(=O)Nc1ccc2c(-c3cccc(O)c3)ccnc2c1O | 0% |  |  |  |  |  |  |
| COc1ccc(F)cc1-c1ccnc2c(OC)c(NC(C)=O)ccc12 | 0% |  |  |  |  |  |  |
